The values below come from ChEMBL document CHEMBL1123984, “Stereochemical aspects of phenylethanolamine analogues as substrates of phenylethanolamine N-methyltransferase” (J Med Chem, 1988).

The target in data set [1] is T1, Phenylethanolamine N-methyltransferase (Bos taurus, UniProt P10938).
T1 sequence (P10938 whole entry): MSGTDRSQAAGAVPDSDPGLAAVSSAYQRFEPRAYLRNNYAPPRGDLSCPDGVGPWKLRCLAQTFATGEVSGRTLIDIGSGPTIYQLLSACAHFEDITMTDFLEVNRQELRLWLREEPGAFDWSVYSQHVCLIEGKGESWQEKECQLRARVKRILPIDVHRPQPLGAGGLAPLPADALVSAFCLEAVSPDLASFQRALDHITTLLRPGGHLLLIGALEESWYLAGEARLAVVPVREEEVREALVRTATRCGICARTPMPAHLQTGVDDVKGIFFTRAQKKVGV
Put plainly: (§1) In vitro binding affinity of compound towards bovine adrenal phenylethanolamine N-methyl-transferase (PNMT). The procedure, abridged:
(§2)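 Bovine adrenal PNMT, purified through the isoelectric precipitation step, tested in a radiochemical methylation assay with isoamyl alcohol/toluene extraction. For substrates, Km came from at least five concentrations of the variable substrate. For inhibitors, Ki came from at least three inhibitor concentrations, with phenylethanolamine as the variable substrate.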

Data set [2] can be described thus: Vmax of compound was determined. Format: ADME. The procedure, abridged:
(§3)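 Substrate kinetics used bovine adrenal PNMT, purified through the isoelectric precipitation step, in a radiochemical methylation assay with isoamyl alcohol/toluene extraction. At least five concentrations of the variable substrate gave Km and Vmax. Vmax is in nmol product per mg protein per min, and the ratio is 100 × Vmax/Km.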

A short description of data set [3]: Ratio expressed as 100x Vmax/Km. The data set is classed as ADME. The procedure, abridged: as §3
Substrate in data set [4]: C[C@H](N)[C@H](O)c1ccccc1
Described as §1. In outline:
as §2

Substrate in data set [5]: N[C@H]1CCc2ccccc2[C@H]1O
The data set is described as §1. In outline:
as §2

For `N[C@@H]1CCc2ccccc2C1`, the Ki in data set [1] amounted to 10 µM.
For `C[C@@H](N)[C@H](O)c1ccccc1`, the affinity in data set [1], expressed as Ki, was 2440 µM.
Consider `N[C@@H]1CCc2ccccc2[C@@H]1O`, for which the affinity in data set [1], expressed as Ki, was 293 µM.
`N[C@@H]1CCc2ccccc2[C@@H]1O` (racemic): the Vmax in data set [2] is 0.15 nM/mg/min.
For the molecule `C[C@H](N)[C@H](O)c1ccccc1` [(1R,2S)-PHENYLPROPANOLAMINE], the Ratio in data set [3] was 0.017. In addition, the Vmax in data set [2] was determined as 0.22 nM/mg/min.
For `C[C@@H](N)[C@@H](O)c1ccccc1` [(1S,2R)-PHENYLPROPANOLAMINE], the Ki in data set [1] turned out to be 2980 µM.
`NC[C@H](O)c1ccccc1`: in data set [3], the Ratio turned out to be 1.7. In data set [2], the Vmax came out at 4.85 nM/mg/min.
In the case of `N[C@@H]1CCc2ccccc2C1O` (single isomer, unassigned), in data set [3], the Ratio worked out at 0.062. Further, the Vmax in data set [2] came to 0.12 nM/mg/min.
For the molecule `C[C@H](N)[C@@H](O)c1ccccc1` [CATHINE], affinity in data set [1] was put at a Ki of 3700 µM.
As to `N[C@H]1CCc2ccccc2C1`, the affinity in data set [1] corresponds to a Ki of 4.1 µM.
In the case of `N[C@H]1CCc2ccccc2[C@H]1O`, in data set [3], the Ratio is on record as 3.6. In addition, in data set [2], the Vmax stood at 0.16 nM/mg/min.
For the molecule `NC[C@@H](O)c1ccccc1`, in data set [3], the Ratio amounted to 0.96. In addition, the Vmax in data set [2] came to 0.92 nM/mg/min.
In turn, `N[C@H]1CCc2ccccc2[C@@H]1O` yielded a Ki in data set [1] of 4.6 µM.

B1: Phenylethanolamine N-methyltransferase (Bos taurus), P10938 (protein)
chain: T1 sequence (P10938 whole entry)
B1: the Km in data set [4] worked out at 1310 µM; in data set [5] it was 4.5 µM.

For orientation: Ki means a measure of affinity in units of concentration, obtained from inhibition or displacement. For orientation: Vmax means the rate approached at saturating substrate. The Km is the concentration of substrate that gives half-maximal velocity.
